Results on 16 compounds are retold here after PubChem BioAssay.

Unmarked numbers belong to inactive results. Inconclusive results are not listed. Active and inactive are the calls of the source.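 Rule for the calls, unless noted: active = viability increase at or above a cutoff of the median across tested compounds plus 3 SD (cut at about 8.5% in these data, passing the limit was not always enough); inconclusive = some gains above the cutoff, reason not given; inactive = the rest.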

Assay [1] can be described thus: S. cerevisiae growth inhibition in permissive medium (OD615), pilot counter-assay for S. cerevisiae lifespan shortening project, permissive growth control (AID 705;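 active = growth inhibition above 25% in both replicates, a cutoff set 3 SD above the mean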). As to conditions: OD615, 24 h, at 10 µM, active compounds read high. The method, boiled down: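 Material: engineered DeaD yeast; compound dosing: one dose 10 µM, DMSO 0.25% final; measure: yeast growth inhibition indicated by reduced 24 h OD615; detection: OD615 turbidity read; incubation: cells pre-grown 4 h, then 24 h compound exposure, 30 °C humidified; medium: permissive synthetic complete medium with raffinose and galactose carbon sources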

The nature of assay [2]: S. cerevisiae growth inhibition in restrictive medium, OD615, pilot screen, restrictive growth control, yeast lifespan reduction project (AID 706;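 active = growth inhibition above a set limit, 3 SD over mean compound inhibition, in both replicates, cut at about 43% in these data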;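 note: modified DeaD lifespan yeast strain shifted to restrictive glucose medium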). To be noted: OD615, 48 h, at 10 µM, active compounds read high. The method, boiled down: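 material = engineered S. cerevisiae DeaD strain | medium = glucose-based CSMM-D restrictive medium | times = 4 h pre-incubation, 48 h exposure at 30 °C | technique = OD615 absorbance reading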

The nature of assay [3]: doxorubicin toxicity protection in MRP-1 cells – H69AR cells, CellTiter-Glo, duplicate, MRP-1 activator project, pilot screen (AID 807).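 Note: compound pretreatment 18-22 h then 72 h combined with doxorubicin; 0% = doxorubicin alone and 100% = vehicle without doxorubicin.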 As to conditions: H69AR viability with doxorubicin, CellTiter-Glo luminescence; at 10 µM; active compounds read high.
Assay [4] is described as follows: viability of HCT116 without oncogenic beta-catenin – human colon tumor cells, pilot screen (AID 823;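 active = cell viability at or below a set limit in both duplicate runs, the limit being the all-compound median minus 4 SD, cut at about 23% in these data, passing the limit was not always enough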;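 note: 0% = wells killed by 20 µM Hyamine and 100% = untreated DMSO cell wells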). To be noted: HCT116 beta-catenin knockout viability, CellTiter-Glo, 60 h; at 10 µM; active compounds read low. Background: Cellular ATP, detected with luciferase, serves as a proxy for viable cell number.
A short description of assay [5]: viability of PTEN-null HCT116 cells – cell-based, HCT116 clonal line, CellTiter-Glo, pilot screen (AID 824;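 active = viability at or below 27.92% in each of two runs, the all-compound median minus 4 SD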;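 note: 0% = 20 µM Hyamine control and 100% = vehicle cell control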). To be noted: HCT116 PTEN-deleted viability, 60 h, at 10 µM, active compounds read low.
Assay [6] can be described thus: RAM pathway blockade in budding yeast – dse1pr::URA3 reporter, 5-FOA selection, pilot screen (AID 869;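 active = inhibition over a set limit, the all-compound mean plus 3 SD, in both replicate runs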;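 note: 0% = DMSO wells with no growth and 100% = 10 µM 1-NA-PP1 with full growth; RAM network block rescues cells from 5-FOA so hits raise OD615 growth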). As to conditions: S. cerevisiae dse1pr::URA3 5-FOA growth, OD615, 2 d; at 10 µM; active compounds read high; strain carries analog-sensitive mutant Cbk1 kinase.
Assay [7] is described as follows: RAM signaling pathway blockade in yeast – S. cerevisiae, Pdr1DBD-CYC8 efflux-inhibited sensitized strain, primary screen (AID 1298;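 active = RAM network inhibition above 8.4% in each of two replicates, 3 SD over the compound average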;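 note: 0% = DMSO untreated cells without growth and 100% = 10 µM 1-NA-PP1 full growth; higher means more yeast growth rescued from 5-FOA killing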). As to conditions: S. cerevisiae cbk1-as DSE1-URA3 strain, 5-FOA growth OD615, 2 d; at 50 µM; active compounds read high.

The viability is a read-out of living cells in per cent, often relative to untreated cells. As usually defined, the inhibition is the relative decrease from the control value, in per cent. As for `CC(C)OC(=O)CSc1nnc(-c2ccncc2)n1N`, the growth inhibition in assay [1] was -8.12%; in assay [2], -10.2%. In addition, the viability increase in assay [3] was -2.11%. The viability was 97.5% in assay [4] and 97.1% in assay [5]. The inhibition in assay [6] is 1.8%. Moreover, the RAM network inhibition in assay [7] was 3.83%.
`Cc1cc(C(=O)CN2CC(C)OC(C)C2)c(C)n1-c1ccccc1` (configuration not stated): the growth inhibition was 0.61% in assay [1] and -5.6% in assay [2]. Moreover, the viability increase in assay [3] was -1.04%. Moreover, the viability in assay [4] is 97.6%; in assay [5] it was 99.6%. Besides, the inhibition in assay [6] was 1.83%. In assay [7], the RAM network inhibition was 7.04%.
Consider `CC1CN(C(=O)Nc2ccc3snnc3c2)c2ccccc21` (configuration not stated), for which the results for the growth inhibition in assay [1] and in assay [2] were -4.18% and -6.81%, respectively. In assay [3], the viability increase is -2.57%. For the same compound, the figures for the viability in assay [4] and in assay [5] were 82% and 75%, respectively. In addition, the inhibition in assay [6] was 2.52%. In addition, the RAM network inhibition in assay [7] was 4.27%.
As for `O=C(Cc1cc(=O)[nH]c(=O)[nH]1)NCCN1CCOCC1`, the growth inhibition in assay [1] is 4.2%; in assay [2] it was 10.4%. Further, the viability increase in assay [3] was 1.08%. Further, the viability is 102% in assay [4] and 98.6% in assay [5]. Further, in assay [6], the inhibition was 0.35%. Besides, the RAM network inhibition in assay [7] was 5.04%.
For `O=C(CSc1nc(-c2ccco2)cc(C(F)(F)F)n1)N1CCN(Cc2ccccc2)CC1`, the growth inhibition in assay [1] is -6.8%; in assay [2], -13.4%. For the same compound, the viability increase in assay [3] is -4.54%. The viability in assay [4] is 86.8%; in assay [5], 82.8%. In addition, the inhibition in assay [6] is -0.555%. In assay [7], the RAM network inhibition is 6.26%.
For `COC(=O)c1c(C)nc(C)c2c(=O)oc3ccccc3c12`, the growth inhibition in assay [1] was 3.52%; in assay [2] it was 15.3%. For the same compound, the viability increase in assay [3] is 0.64%. For the same compound, the viability was 102% in assay [4] and 104% in assay [5]. Moreover, in assay [6], the inhibition was 2.04%. Besides, the RAM network inhibition in assay [7] was 1.99%.
`O=C1NC(c2cccs2)C(C(=O)c2ccccc2)C(O)(C(F)(F)F)N1` (configuration not stated): the growth inhibition in assay [1] is -0.14%; in assay [2], -7.88%. Also, the viability increase in assay [3] is -0.03%. The viability in assay [4] was 94.8%; in assay [5], 90.4%. Also, in assay [6], the inhibition is 0.61%. In assay [7], the RAM network inhibition was 0.87%.
On to `CCOc1ccccc1CNS(=O)(=O)c1ccc2c(c1)oc(=O)n2C`, for which the growth inhibition was -8.67% in assay [1] and -0.955% in assay [2]. For the same compound, the viability increase in assay [3] is -1.75%. Further, the figures for the viability in assay [4] and in assay [5] were 102% and 94%, respectively. In assay [6], the inhibition was -0.575%. The RAM network inhibition in assay [7] was 1.03%.
Take `Cn1c(NC(=O)CCc2ccccc2)cc(=O)n(C)c1=O`: the results for the growth inhibition in assay [1] and in assay [2] were -8.68% and -8.72%, respectively. Besides, the viability increase in assay [3] is -3.77%. In addition, the viability is 102% in assay [4] and 96.9% in assay [5]. In addition, the inhibition in assay [6] is 0.855%. Also, the RAM network inhibition in assay [7] was -0.05%.
For the compound `COCCOC(=O)C1=C(C)NC(=O)NC1c1ccc(OC(=O)c2ccco2)c(OC)c1` (configuration not stated), the results for the growth inhibition in assay [1] and in assay [2] were 7.03% and -14.5%, respectively. Also, the viability increase in assay [3] was -2.68%. In addition, the viability in assay [4] is 97.8%; in assay [5], 92.7%. Besides, the inhibition in assay [6] is 2.5%. Also, in assay [7], the RAM network inhibition is 4.12%.
With `COc1ccc(C2C(C#N)=C(N)N3C(=C2C#N)Sc2ccccc23)cc1` (configuration not stated), the values for the growth inhibition in assay [1] and in assay [2] were -1.28% and -4.12%, respectively. In assay [3], the viability increase was -0.06%. For the same compound, the results for the viability in assay [4] and in assay [5] were 98.9% and 102%, respectively. The inhibition in assay [6] is 1.09%. The RAM network inhibition in assay [7] was 8.82%.
Regarding `CC1CN(Cc2nc3c(c(=O)n(C)c(=O)n3C)n2Cc2ccc(Cl)cc2)CC(C)O1` (configuration not stated), the growth inhibition was -3.79% in assay [1] and 0.39% in assay [2]. Also, the viability increase in assay [3] is -0.99%. Moreover, the values for the viability in assay [4] and in assay [5] were 91.6% and 91.9%, respectively. In assay [6], the inhibition was 2.13%. Further, the RAM network inhibition in assay [7] was 4.34%.
On to `CCCCCn1c(=N)n(CC(O)COc2ccccc2OC)c2ccccc21` (configuration not stated), for which the growth inhibition is -4.93% in assay [1] and 4.88% in assay [2]. In addition, the viability increase in assay [3] is -7.9%. The viability is 15.6% (active) in assay [4] and 21.9% (active) in assay [5]. The inhibition in assay [6] was -0.235%. In assay [7], the RAM network inhibition was 0.4%.
Regarding `O=C(NCc1cccnc1)c1ccc(CS(=O)(=O)c2ccc(Br)cc2)o1`, the growth inhibition was -8.28% in assay [1] and -13.7% in assay [2]. For the same compound, the viability increase in assay [3] was -1.28%. Also, the results for the viability in assay [4] and in assay [5] were 95.3% and 92.8%, respectively. Moreover, the inhibition in assay [6] was 0.655%. Moreover, the RAM network inhibition in assay [7] was 3.41%.
In the case of `CCOc1ccc(CCNC(=O)c2nnc(Cc3ccc(F)cc3)o2)cc1OCC`, the growth inhibition is -5.33% in assay [1] and 7.65% in assay [2]. Moreover, the viability increase in assay [3] was -2.55%. In addition, the results for the viability in assay [4] and in assay [5] were 103% and 95.2%, respectively. Moreover, the inhibition in assay [6] is 1.5%. Moreover, the RAM network inhibition in assay [7] was 5.06%.
Turning to `CC(=O)N1CC2(C)CN(C(C)=O)CC(C)(C1)C2=O`, the figures for the growth inhibition in assay [1] and in assay [2] were -5.64% and 2.83%, respectively. Also, the viability increase in assay [3] is -0.26%. In addition, the figures for the viability in assay [4] and in assay [5] were 101% and 102%, respectively. Besides, the inhibition in assay [6] is 1.9%. For the same compound, the RAM network inhibition in assay [7] is -0.41%.
